Among the data in ChEMBL document CHEMBL1781999, “Lead optimization of aryl and aralkyl amine-based triazolopyrimidine inhibitors of Plasmodium falciparum dihydroorotate dehydrogenase with antimalarial activity in mice” (J Med Chem, 2011) are ED50, Activity and PPB values, retold here.

Data set [1] is described as follows: Antimalarial activity against Plasmodium berghei ANKA NK65 infected in po dosed Swiss Webster mouse assessed as reduction of parasitemia level administered qd for 4 days measured 24 hrs after last dose by light microscopic analysis. Type of data set: functional.
A short description of data set [2]: Antimalarial activity against Plasmodium berghei ANKA NK65 infected in Swiss Webster mouse assessed as reduction of parasitemia level at 2 mg/kg, po qd administered for 4 days measured 24 hrs after last dose by light microscopic analysis. The format is functional. Also noted: scale not given: the % may be the effect or the level left. The method, boiled down: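 Female Swiss Webster mice, 8-10 weeks old (20-22 g), infected intraperitoneally with 2 × 10^7 P. berghei NK65 ANKA-infected erythrocytes. Oral doses in CMC vehicle (200 μL), first given 3 h post-infection, then at 24, 48 and 72 h. Parasitemia followed daily from 24 h by light microscopy at 1000× oil immersion, counting ≥10 fields of >100 erythrocytes. Mice losing ≥20% body weight were euthanized.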

The next data set concerns Plasma. Briefly: Plasma protein binding in human by albumin chromatographic method. The format is ADME, cell-free.

On to `CCN(CC)CCCC(C)Nc1ccnc2cc(Cl)ccc12` (stereo not drawn) [CHLOROQUINE], for which the ED50 in data set [1] amounted to 1.8 mg/kg. Besides, the Activity in data set [2] is 50%. For the same compound, the PPB in the data set with Plasma is 87%.

For orientation: ED50 means the dose at which the effect has come halfway, by size or by number of responders.
